Assay outcomes as filed in PubChem.
TDP2 absorb: human TDP2 enzyme inhibitors, primary screen, biochemical, epi absorbance, recombinant enzyme. actives 0.34% (n = 370,000). Tyrosyl-DNA phosphodiesterase 2 (Homo sapiens), O95551. AID 720702, 2013. T5PNP hydrolysis, p-nitrophenol absorbance 415 nm. inhibition, % at 12.8 µM;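 active = inhibition above the mean of all tested compounds plus 3 SD, set per campaign, cut at about 25% in these data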;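 note: 0% = DMSO with enzyme and 100% = buffer with substrate but no TDP2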
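System – recombinant human TDP2 · Quantity – TDP2 enzyme at 120 nM final · Doses – single concentration, 12.8 µM nominal, with 1% DMSO · Incubation – 2 h at 37 °C · Measured by – epi absorbance of p-nitrophenol freed from T5PNP by hydrolysis · Read-out – % inhibition relative to enzyme-containing and enzyme-free wells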
NSD2 inh: NSD2 histone methyltransferase inhibitors, primary screen, biochemical, AlphaScreen, single concentration, set 2 | actives 0.54% (n = 310,000) | NSD2 peptide methylation, 120 min | Histone-lysine N-methyltransferase NSD2 (Homo sapiens), O96028 | AID 743445, 2014 | inhibition, % at 12.5 µM; in the data active = inhibition above about 50%
LEDGF integ inh: blockers of LEDGF/p75-dependent integrase strand transfer – biochemical, TR-FRET, high throughput, primary screen; inhibition, % at 3.7 µM; actives 0.64% (n = 370,000); HIV-1 integrase (with human LEDGF/p75); TR-FRET IN-LEDGF/p75 DNA integration, Eu/Cy5; AID 743269, 2014;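 active = inhibition above the screen-wide mean plus 3 SD, cut at about 13% in these data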;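 note: signal is the Cy5 over europium emission ratio at 671 and 618 nm; 0% = plate median of compound wells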
UHRF1 binding: UHRF1 methylated DNA binding inhibitors, primary screen, counter-screen for MBD2 inhibitor project, biochemical, TR-FRET, human UHRF1, single concentration; actives 0.75% (n = 370,000); UHRF1 binding to methylated oligo; inhibition, % at 4.4 µM; in the data active = inhibition above about 21%;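 note: UHRF1 SRA domain binding a hemimethylated CpG hairpin DNA probe; 0% = median of test compound wells and 100% = reference inhibitor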
MBD2 inh: inhibitors of MBD2 binding to methylated DNA, primary screen, biochemical, TR-FRET, DNA-binding domain, human | Methyl-CpG-binding domain protein 2 (Homo sapiens), Q9UBB5 | MBD2 binding to methylated oligonucleotide | inhibition, % at 4.4 µM | actives 0.31% (n = 370,000) | AID 686964, 2013; in the data active = inhibition above about 13%
Target sequence (Q9UBB5 whole entry, looked up, the tested form may be a part): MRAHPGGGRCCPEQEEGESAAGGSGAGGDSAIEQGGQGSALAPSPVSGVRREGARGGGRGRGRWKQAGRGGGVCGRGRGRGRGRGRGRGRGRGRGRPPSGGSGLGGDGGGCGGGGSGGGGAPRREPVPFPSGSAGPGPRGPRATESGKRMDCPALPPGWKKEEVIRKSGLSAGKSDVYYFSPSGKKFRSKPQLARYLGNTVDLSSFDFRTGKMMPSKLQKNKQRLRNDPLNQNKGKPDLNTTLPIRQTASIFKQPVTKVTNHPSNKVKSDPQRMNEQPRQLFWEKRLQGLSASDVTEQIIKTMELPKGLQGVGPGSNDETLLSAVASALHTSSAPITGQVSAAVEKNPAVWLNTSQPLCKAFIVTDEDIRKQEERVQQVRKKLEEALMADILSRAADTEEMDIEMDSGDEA
CASP6 VEID inh: human caspase-6 inhibitors, primary screen, biochemical, VEID-R110 fluorescence, single point, set 2; P55212; purified caspase-6, Z-VEID-R110 cleavage fluorescence; inhibition, % at 12.5 µM; actives 0.53% (n = 350,000); AID 686996, 2013;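 active = mean inhibition across replicates at least about 35%, with every replicate also reaching that limit, limit read from the data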;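 note: 0% = median of neutral control wells and 100% = no fluorescence left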
Starred values were filed as active, the others as inactive; nt = no result shown. An excerpt weighted towards active compounds, which were near 1.9% of everything screened.

SMILES	TDP2 absorb	NSD2 inh	LEDGF integ inh	UHRF1 binding	MBD2 inh	CASP6 VEID inh
O=C(CCN1C(=O)/C(=C\C=C\c2ccccc2)SC1=S)Nc1ccccc1C(=O)O	0	31	-1	0	1	45*
Clc1cccc(Cl)c1CSc1nnc2ccccn12	-9	3	-1	5	-1	-5
COCOc1cc(O)c2c(=O)c(OCOC)c(-c3ccc(OCOC)c(OCOC)c3)oc2c1	-11	nt	2	8	0	51*
CNC[C@@H]1Oc2ccc(NC(=O)Nc3ccccc3)cc2CC(=O)N([C@@H](C)CO)C[C@H]1C	nt	nt	nt	nt	nt	-3
COc1cccc(S(=O)(=O)N(C)C[C@H]2OCc3cnnn3CCCC(=O)N([C@@H](C)CO)C[C@H]2C)c1	6	nt	-1	22*	10	-3
CCC(=O)N1C[C@@H](C)[C@@H](OC)CN(C)C(=O)c2cc(NC(=O)C3CCCCC3)ccc2OC[C@H]1C	nt	nt	nt	nt	nt	0
CC(=O)c1c(C)n(-c2ccccc2)c2ccc(OCC(O)CN3CCOCC3)cc12 (stereo not drawn)	-1	38	-4	83*	0	2
COc1cc(/C=C2\C(=N)N3N=C(S(C)(=O)=O)SC3=NC2=O)ccc1OC(=O)c1ccco1	18	48	2	-2	-2	41*
CCCC(=O)Nc1cc(S(=O)(=O)N2CCCCC2)ccc1N1CCOCC1	-25	-2	4	21*	4	0
C[C@@H]1CN([C@@H](C)CO)C(=O)c2cc(C#CCN(C)C)cnc2O[C@@H]1CN(C)C(=O)c1ccc2c(c1)OCO2	nt	nt	nt	nt	nt	-3
C=CCn1c(CNS(=O)(=O)c2ccc(F)cc2)n[nH]c1=S	-13	0	-7	42*	-1	3
O=C(NNC(=O)c1cc(-c2cccnc2)nc2ccccc12)Nc1ccc(Cl)cc1	4	-1	-4	-2	-2	10
CC1=C(C#N)c2nc(N)c(C#N)c(C)c2/C1=C\c1ccc(OCC(=O)O)c(Cl)c1	0	57*	6	-2	-5	16
CCc1nnc(NC(=O)c2ccc(COc3ccccc3Cl)o2)s1	18	-1	-3	28*	-1	-5
Cc1ccc(S(=O)(=O)N[C@H]2CC[C@H](CCNC(=O)c3ccc4c(c3)OCO4)O[C@H]2CO)cc1	nt	nt	nt	nt	nt	-6
CSc1ccccc1C(=O)Nc1c(C)cccc1C	-2	5	0	-1	0	-6
Cc1ccc(-c2nc(NCCCO)c3ccccc3n2)cc1	2	2	3	6	6	-5
COc1ccc(C(=O)OCC(=O)c2ccc[nH]2)c(OC)c1	6	-1	4	-1	-5	43*
C[C@@H]1CN([C@H](C)CO)C(=O)c2cc(C3=CCCC3)cnc2O[C@@H]1CN(C)Cc1ccc(C(=O)O)cc1	nt	nt	nt	nt	nt	-3
C[C@H](CO)N1C[C@H](C)[C@H](CN(C)Cc2ccccc2)Oc2ncc(C#Cc3ccccc3)cc2C1=O	nt	nt	nt	nt	nt	0
CCOC(=O)c1nc2cc3n(c(C)c-2c1C)C(C)C(C)=C3C (stereo not drawn)	4	5	3	23*	2	nt
COC(=O)CC1C(=O)NCCN1C(=O)CSc1nnnn1-c1ccc(Cl)cc1 (stereo not drawn)	-11	-4	-5	-3	-9	50*
COc1ccc(OC)c(NC(=O)Nc2ccc(O)c3ccccc23)c1	20	6	11	-1	-8	54*
Cc1cccc(NC(=O)COc2ccc3oc4c(c3c2)CCCC4)n1	4	2	1	73*	1	nt
c1ccc(CNC2CCC23CCC(c2ccccc2)CC3)cc1 (stereo not drawn)	-7	nt	3	81*	3	nt
SMILES	TDP2 absorb	NSD2 inh	LEDGF integ inh	UHRF1 binding	MBD2 inh	CASP6 VEID inh
O=C(C[C@H]1C=C[C@@H](NC(=O)C2CC2)[C@@H](CO)O1)NCc1ccncc1	nt	nt	nt	nt	nt	-1
C[C@H]1CN([C@@H](C)CO)C(=O)c2cc(C3=CCCCC3)cnc2O[C@@H]1CN(C)Cc1ccccn1	nt	nt	nt	nt	nt	-1
Cc1ccc(-c2nc3c(c(=O)[nH]c(=O)n3Cc3ccccc3)n2Cc2ccccc2)o1	-13	0	5	3	1	2
COc1ccccc1C(=O)NCC(=O)N/N=C/c1ccc([N+](=O)[O-])cc1	5	-2	1	25*	-5	0
Cc1noc(C)c1NC(=O)Nc1cccc2c1O[C@@H](CN(C)S(=O)(=O)c1ccc(Cl)cc1)[C@@H](C)CN([C@H](C)CO)C2=O	nt	nt	nt	nt	nt	2
C[C@@H]1CCCCO[C@H](CN(C)Cc2ccc(C(F)(F)F)cc2)[C@H](C)CN([C@H](C)CO)C(=O)c2cc(NC(=O)CCCN(C)C)ccc2O1	nt	nt	nt	nt	nt	-1
COc1ccc(N2C(=O)[C@@H]3[C@H](C2=O)[C@H]2c4ccccc4C=CN2[C@@H]3C(C)=O)cc1	16	14	4	-7	-6	84*
N#CC1=C(S)N(c2ccccc2)C(c2ccc(-c3ccc(Cl)c(Cl)c3)o2)NC1=O (stereo not drawn)	26*	nt	6	-7	-3	8
C[C@@H]1CN([C@H](C)CO)C(=O)Cc2cc(NC(=O)C3CCCCC3)ccc2O[C@H]1CN(C)Cc1ccc(C(=O)Nc2ccccc2N)cc1	nt	nt	nt	nt	nt	1
Cc1ccc(S(=O)(=O)N[C@@H]2CC[C@@H](CC(=O)NC3CCCCC3)O[C@@H]2CO)cc1	nt	nt	nt	nt	nt	2
COc1c(CC=C(C)C)cc(C2CC(=O)c3c(O)cc(O)cc3O2)cc1CC=C(C)C (stereo not drawn)	1	nt	-2	0	3	-1
COC(=O)c1ccc(N2CCOCC2)c(NC(=O)c2ccc3c(c2)OCO3)c1	-9	-2	-1	-2	2	nt
COc1ccccc1NC(=O)N1CC(=O)N2[C@H](CO)[C@H](c3ccc(C#CC(C)C)cc3)[C@H]2C1	nt	nt	nt	nt	nt	3
COc1ccc(-c2ccc3n(c2=O)C[C@@H]2[C@@H](CO)[C@H](C(=O)NC4Cc5ccccc5C4)N[C@H]32)cc1	nt	nt	nt	nt	nt	-1
CCCCCc1ccc(CC(=O)N2CCOCC2)cc1	-8	-1	4	4	0	50*
C[C@@H]1CN([C@H](C)CO)C(=O)c2cc(NS(=O)(=O)c3ccc(Cl)cc3)ccc2O[C@H]1CN(C)S(=O)(=O)c1ccc(Cl)cc1	nt	nt	nt	nt	nt	0
C/C=C/c1ccc([C@H]2[C@@H](CO)N3CCCCN(S(=O)(=O)c4ccc(F)cc4)C[C@H]23)cc1	nt	nt	nt	nt	nt	3
COc1ccc(NC(=O)CN2CCCC2)cc1	3	-3	-1	1	-2	5
